# Source: PubChem BioAssay (several laboratories)
# APJ agonist – agonists of human apelin receptor APJ, primary screen, CHO-K1 cells, PathHunter beta-arrestin, luminescence | P35414 | 0% DMSO wells, 100% apelin | activation, % at 20 µM | 330,000 tested, 0.11% active;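 active = activation more than six SD over the plate average, tested at 20 µM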
#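 system = engineered CHO-K1 APJ arrestin reporter cells | input = 1000 cells per well | timing = overnight seeding, 90 min compound at 25 °C, 1 h detection | measured by = enzyme-fragment complementation luminescence | read-out = beta-arrestin recruitment to APJ as agonist activity, luminescent signal | control set = negative DMSO alone, positive Apelin-13 at 10 nM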
# CXCR6 inh – CXCR6 receptor inhibitors, primary screen, cell-based, beta-arrestin, luminescence, CHO-K1 PathHunter, 1536-well; inhibition, % at 20 µM; AID 602244, 2012; 360,000 tested, 0.36% active; C-X-C chemokine receptor type 6 (Homo sapiens), O00574; in the data active = inhibition above about 34%, passing the limit was not always enough;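 note: antagonist mode with CXCL16 agonist at 10 nM final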
# CCR6 antagonist – CCR6 receptor antagonists, primary screen, cell-based, CHO-K1, luminescence, beta-arrestin, uHTS | C-C chemokine receptor type 6 (Homo sapiens), P51684 | CHO-K1 CCR6 PathHunter beta-arrestin, CCL20-stimulated | inhibition, % at 20 µM | 340,000 tested, 0.49% active | AID 493098, 2011;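 active = compounds whose inhibition of the agonist-driven luminescence signal at 20 µM reaches about 50%, limit read from the data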;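 note: cells stimulated with CCL20 at 14 nM final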
# Beta2AR agonist – beta2AR agonists driving receptor internalization, primary screen, cell-based, FAP fluorogen, flow cytometry. Beta-2 adrenergic receptor (Homo sapiens), P07550. Am2.2-beta2AR cells. response, % (concentration not given with the values). 340,000 tested, 0.43% active;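 active = response above a set limit, near 3 SD of response in nonfluorescent compounds, cut at about 42% in these data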
# APJ antagonist – antagonists of human apelin receptor APJ, primary screen, CHO-K1 cells, beta-arrestin complementation, luminescence; inhibition, % at 20 µM; P35414; AID 2521, 2010; 330,000 tested, 0.32% active;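 active = inhibition above about 40% at 20 µM, limit read from the data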;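 note: cells challenged with 10 nM apelin-13 agonist together with compound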
# EBI2 antag – EBI2 receptor antagonists, beta-arrestin recruitment, primary screen, cell-based, luminescence, 7a,25-OHC stimulation, uHTS; AID 651636, 2012; inhibition, % at 5 µM; G-protein coupled receptor 183 (Homo sapiens), P32249; 360,000 tested, 0.81% active; 7a,25-OHC stimulated; in the data active = inhibition above about 38%;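 note: enzyme fragment complementation signal reports receptor beta-arrestin coupling in cells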
# Target sequence (P32249 whole entry, looked up, the tested form may be a part): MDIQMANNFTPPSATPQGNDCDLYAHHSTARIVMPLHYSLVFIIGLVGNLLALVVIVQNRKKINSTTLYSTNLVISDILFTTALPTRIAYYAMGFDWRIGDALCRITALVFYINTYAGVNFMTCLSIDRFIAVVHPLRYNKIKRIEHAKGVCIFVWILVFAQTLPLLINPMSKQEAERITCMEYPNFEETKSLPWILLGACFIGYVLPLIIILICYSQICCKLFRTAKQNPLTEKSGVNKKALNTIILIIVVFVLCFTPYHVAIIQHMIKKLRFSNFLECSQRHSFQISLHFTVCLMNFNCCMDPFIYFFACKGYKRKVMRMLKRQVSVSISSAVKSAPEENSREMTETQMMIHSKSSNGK
# CXCR6 confirm – CXCR6 receptor antagonists, confirmation, cell-based, single concentration, beta-arrestin, luminescence; shares compounds with CXCR6 inh; CHO-K1 CXCR6 PathHunter beta-arrestin; inhibition, % at 20 µM; 700 tested, 65% active; AID 602409, 2012;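 active = mean inhibition over four retests above 40%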;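 note: receptor stimulated with 10 nM CXCL16 agonist; beta-galactosidase fragment complementation upon beta-arrestin recruitment to receptor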
# Hits are given with their value; 0 = inactive; - = no result shown. Rows were chosen to be rich in hits. Some 1.8% of all compounds tested hit in one or more screens of this group.
SMILES,APJ agonist,CXCR6 inh,CCR6 antagonist,Beta2AR agonist,APJ antagonist,EBI2 antag,CXCR6 confirm
CC(C)[C@H](NC(=O)OC(C)(C)C)c1nnc(S(=O)(=O)Cc2c(F)cccc2Cl)o1,0,63,63,0,0,0,61
CC1Cc2ccccc2N1C(=S)NC(=O)c1cccc(Br)c1 (configuration not stated),0,48,-,0,0,0,65
Nc1nnc(SCC(=O)OCC(=O)c2ccccc2Br)s1,0,49,0,0,0,0,0
Cc1ccc(C(=O)c2cc([N+](=O)[O-])ccc2N2CCN(C)CC2)cc1,0,59,0,0,0,0,0
NN=C1c2ccccc2C(=O)C1C(=O)C(c1ccccc1)c1ccccc1 (configuration not stated),-,40,63,0,-,0,0
Cc1ccc(F)cc1CNC(=O)C1CCC(=O)N(C2CC2)C1 (configuration not stated),0,38,0,0,0,0,0
Nc1ccccc1C#CC(=O)c1ccccc1,0,40,0,44,0,0,59
COc1ccc(-c2nn(-c3ccccc3)cc2/C=N/NC(=S)NC(C)C)cc1OC,0,0,0,0,0,0,-
O=C1CC(N2CCN(S(=O)(=O)c3ccccc3F)CC2)C(=O)N1c1ccccc1F (configuration not stated),-,0,0,0,-,0,-
Cc1ccc(/C=C/c2ccc3cccc(O)c3n2)s1,0,36,52,0,0,0,0
O=c1ccoc2ccccc12,-,0,-,-,-,0,-
Cc1ccc(S(=O)(=O)N2CCC(C(=O)OCC(=O)N(Cc3ccccc3)C(C)C)CC2)cc1C,-,0,-,-,-,0,-
S=C(Nc1ccccc1)c1ccccn1,0,56,-,0,0,0,79
COc1ccc(NC(=O)C[C@H]2C(=O)N(c3ccc(Br)cc3)C[C@@H]2c2ccc(OC)cc2)cc1,-,0,-,-,-,0,-
Cc1cccc(NC(=O)CN(C)C(=O)/C=C/c2ccccc2)c1C,0,0,0,0,0,0,-
CC(=O)Oc1c(/C=C(\C#N)C(N)=O)[nH]c2ccccc12,-,42,0,0,-,0,0
COc1cc(C(=O)NCC(c2ccco2)N2CCc3ccccc3C2)cc(OC)c1OC (configuration not stated),0,44,0,0,0,0,54
Cc1ccc(C(=O)OCC(=O)NC2CCCC2)cc1,0,0,0,0,0,0,-
C/C(CCC(C)C)=N\NC(=S)NCc1ccccc1,0,40,0,0,0,0,0
COc1ccccc1N1CCN(C(=O)c2cc(S(=O)(=O)N3CCOCC3)ccc2C)CC1,0,0,0,0,0,0,-
CCCNC(=O)c1nnsc1S(=O)c1ccc(Cl)cc1 (configuration not stated),0,87,97,50,0,0,99
CN1CCN(C(=O)C2Cc3c(-c4ccc5c(c4)OCO5)ccnc3O2)CC1 (configuration not stated),-,0,-,-,-,0,-
CCc1ccc(C(=O)COC(=O)CNC(=O)c2ccc(Br)o2)cc1,0,0,0,0,0,0,-
COc1ccccc1-c1cccc2nccn12,-,0,-,-,-,0,-
CC(C)C(NC(=O)CCNC(=O)c1ccc(C(C)(C)C)cc1)c1nc2ccccc2[nH]1 (configuration not stated),0,0,0,0,0,0,-
SMILES,APJ agonist,CXCR6 inh,CCR6 antagonist,Beta2AR agonist,APJ antagonist,EBI2 antag,CXCR6 confirm
O=C1C=CC(=O)N1CCCCCCCCCCN1C(=O)C=CC1=O,-,87,111,0,-,0,51
O=c1[nH]c(=O)n2ncnc2[nH]1,-,0,-,-,-,0,-
CCCc1cc(NCc2ccccn2)n2c(nc3ccccc32)c1C#N,0,59,0,0,0,0,0
CNC(=O)c1nnsc1S(=O)c1ccc(Cl)cc1 (configuration not stated),0,96,99,0,0,0,97
C/C(CC1CC(C)OC1=O)=N\NC(N)=S (configuration not stated),0,0,0,0,0,0,-
COc1ccc(/C=C/c2ccc3cccc(O)c3n2)c(OC)c1OC,0,38,61,0,0,0,44
O=C(COc1ccc(Br)cc1Cl)NC(=S)N1CCc2ccccc21,0,57,0,0,0,0,53
CCCN1CCCc2ccccc21,0,0,0,0,0,0,-
COc1ccccc1Nc1nc(-c2ccc3c(c2)NC(=O)CO3)cs1,0,0,0,0,0,0,-
Cn1cnc([N+](=O)[O-])c1S(=O)(=O)c1ccc(Cl)cc1,-,42,0,0,-,0,69
Cc1cc(OC(=O)Cc2cccc3ccccc23)c([N+](=O)[O-])c(=O)[nH]1,0,39,0,0,0,0,0
CCOc1ccc(N(CC(=O)N/N=C/c2ccccn2)S(=O)(=O)c2ccc(Cl)cc2)cc1,0,40,0,0,0,0,41
O=C(NCc1cccnc1)/C(=C\c1ccc(-c2cccc(Cl)c2)o1)S(=O)(=O)c1ccccc1,-,33,0,0,-,42,41
O=c1cc(CSc2ccc(Cl)cc2)nc(-c2ccccc2)[nH]1,0,0,0,0,0,0,-
CCCCCCSc1ccc(-c2nc3ccc(Cl)cn3c2NCCCC)cc1OC,0,0,0,0,0,0,-
CCOc1cc(/C=C2/C(=O)ON=C2C)ccc1OCc1ccccc1,0,-,0,-,0,-,-
CC1=NN(/C(=N\c2nnc(C)s2)Nc2ccc(C(C)(C)C)cc2)[C@H](c2ccc(C)cc2)S1,0,40,0,0,0,0,0
O=C(CNC(=O)c1ccc(S(=O)(=O)N2CCCC2)cc1)N/N=C/c1c(Cl)cccc1Cl,0,0,0,0,0,0,-
NC(=O)C1(Nc2ccc(C(=O)O)cc2)CCCC1,-,0,0,0,-,0,-
O=C(Nc1ccc(F)c(Cl)c1)Nc1nnc([C@@H]2O[C@H](CO)[C@@H](O)[C@H]2O)s1,-,0,-,-,-,0,-
O=C(C#Cc1cccc([N+](=O)[O-])c1)c1ccccc1,0,72,-,88,0,0,71
Cc1cc(S(=O)(=O)N2CCN(CC(=O)NCCc3cccs3)CC2)ccc1Br,0,0,0,0,0,0,-
O=c1[nH]c(SCc2ccc(Cl)cc2)nc2ccccc12,0,82,0,0,0,0,0
CCn1c(SCC(=O)NCC2CCCO2)nc2c([nH]c3ccccc32)c1=O (configuration not stated),0,0,0,0,0,0,-
Cc1cnc(C(=O)Nc2cccc3cccnc23)cn1,-,51,56,0,-,0,0
CCOc1cc2[nH]c(=S)n(CCCOC)c(=O)c2cc1OCC,0,0,0,0,0,0,-
